High-throughput results from PubChem BioAssay.
Only some compounds are listed: those with a hit (about 3.5% of all), similar ones and a draw of the others.
sEH act: activators of human soluble epoxide hydrolase. hit rate 0.04% among 91,000. P34913. AID 717. purified human sEH enzymatic activity, activator screen. activation, % at 2 µM; in the data active = activation above about 37%
Target sequence (P34913 whole entry, looked up): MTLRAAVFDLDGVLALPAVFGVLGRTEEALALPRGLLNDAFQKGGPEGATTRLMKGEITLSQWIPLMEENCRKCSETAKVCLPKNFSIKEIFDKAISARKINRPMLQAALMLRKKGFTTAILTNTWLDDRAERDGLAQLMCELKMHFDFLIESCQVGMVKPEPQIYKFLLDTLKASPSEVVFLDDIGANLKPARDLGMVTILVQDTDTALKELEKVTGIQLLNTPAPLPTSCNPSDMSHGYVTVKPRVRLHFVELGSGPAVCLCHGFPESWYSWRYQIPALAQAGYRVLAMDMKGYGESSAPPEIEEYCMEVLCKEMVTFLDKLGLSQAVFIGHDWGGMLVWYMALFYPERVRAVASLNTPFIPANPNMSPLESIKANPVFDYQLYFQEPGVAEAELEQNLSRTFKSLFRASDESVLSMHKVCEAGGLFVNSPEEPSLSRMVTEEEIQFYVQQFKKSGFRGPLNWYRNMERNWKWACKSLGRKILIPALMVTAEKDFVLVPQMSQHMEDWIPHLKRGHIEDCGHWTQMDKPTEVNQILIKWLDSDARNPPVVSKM
ERb coact inh: ER-beta (human) coactivator binding inhibition; Q92731; AID 633; TR-FRET ER-beta LBD / SRC1-Cy5 peptide binding; receptor agonist-loaded with 1 µM estradiol; inhibition, % at 25.6 µM; hit rate 1.3% among 86,000;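 active = compounds whose percent inhibition of the receptor-coactivator binding signal exceeds about 50% in the single-dose screen, limit read from the data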;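 also: 0% = receptor plus peptide wells without compound and 100% = peptide-only wells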
Rev-RRE block: disrupts HIV-1 Rev binding to RRE RNA. P05866. Rev peptide-RRE RNA binding, FRET. inhibition, % at 8 µM. hit rate 0.79% among 97,000;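 active = inhibition above the screen-wide mean plus 3 SD, cut at about 35% in these data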;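 also: 0% = median DMSO wells and 100% = median Neomycin B control wells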
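assay system = Cy5-tagged RRE RNA duplex with fluorescein-tagged Rev peptide | incubation = 5 + 15 min at 25 °C | also added = labelled Rev peptide | measure = % inhibition of FRET ratio versus controls | benchmarks = DMSO wells as 0% and neomycin B wells as 100% inhibition | measured by = FRET fluorescence readout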
sEH inhibitor: inhibitors of human soluble epoxide hydrolase | P34913 | recombinant human sEH enzymatic activity assay | inhibition, % at 2 µM | hit rate 0.34% among 91,000 | AID 707; in the data active = inhibition above about 80%
ERa SRC1 pot: ER-alpha (human) coactivator binding potentiation. P03372. TR-FRET ERalpha-LBD/SRC-Cy5 coactivator binding, 2 h; 100 = basal binding, no effect. coactivator binding (% of control), % at 25.6 µM. hit rate 1.3% among 86,000. AID 639; in the data active = activity above about 200%;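 also: binding measured in presence of low estradiol as agonist stimulus; 0% = peptide alone without receptor and 100% = receptor with peptide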
ERa coact inh: ER-alpha (human) coactivator binding inhibition; TR-FRET ER-alpha LBD / SRC-1 peptide, estradiol-bound; hit rate 1.7% among 86,000; P03372; inhibition, % at 25.6 µM; in the data active = inhibition above about 50%;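 also: 0% = receptor plus peptide control and 100% = peptide only without receptor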
* = called active by the depositor; / = no result shown; + = active, no number; [ ] = another dose, or the depositor's remark.

SMILES	sEH act	ERb coact inh	Rev-RRE block	sEH inhibitor	ERa SRC1 pot	ERa coact inh
CC(=O)c1c(C)[nH]c(C(=O)NCc2ccccc2Cl)c1C	-85	-10	2	85*	130	-13
O=C(N/N=C/c1ccncc1)/C(=C/c1ccccc1)NC(=O)c1ccccc1	-3	/	-1	3	/	/
CC1Cc2ccccc2N1C(=O)CN1C(=O)NC(C)(c2ccc3c(c2)OCCO3)C1=O (configuration not stated)	13	-2	11	-15	127	-1
O=C(c1ccc2c(c1)OCO2)N1CCc2ccccc2C1	/	-11	5	/	117	-1
Cc1c(C(=O)N2CCOCC2)sc(NC(=O)c2ccc3c(c2)OCO3)c1C#N	-12	22	4	11	63	22
Cc1ccc(-n2c(SCn3nnc4ccccc4c3=O)nnc2-c2cccnc2)c(C)c1	/	48	/	/	36	87*[fluorescence artefact?]
Cc1ccc(-n2ncc3c2ncn2c(-c4ccncc4)nnc32)cc1	/	31	/	/	89	66*[fluorescence artefact?]
CCc1c(C)nc2[nH]nc(-c3ccccc3)n2c1=O	6	-2	1	-7	87	-4
COC(=O)c1c(=O)n(O)c2ccc(OC)cc2[n+]1[O-]	-6	1	41*	5	114	-1
O=c1[nH]c2cc3c(cc2cc1C(c1nnnn1Cc1ccccc1)N1CCCc2ccccc21)OCO3 (configuration not stated)	1	30	14	-1	151	56*[fluorescence artefact?]
Cc1ccc2[nH]c3c(c2c1)CN(C(=O)CN1CCSCC1)CC3	5	-2	36*	-5	99	-20
COc1ccc(N=Cc2sc(O)c3ccccc23)cc1	-16	/	129*[fluorescence artefact?]	18	/	/
COc1cc(C2Nc3cccc4cccc(c34)N2)ccc1OC(C)=O	-5	46	5	6	57	19
CCCCn1c(SCC(=O)NCc2ccco2)nc2c(sc3ccccc32)c1=O	4	19	6	-7	120	19
O=C(c1ccc(S(=O)(=O)N2CCCCC2)cc1)N1CCN=C1SCc1cccnc1	11	-3	6	-13	120	-6
CCOC(=O)c1ccccc1NC(=O)COc1cc(=O)n(CC)c2ccccc12	0	45	8	-1	278*[fluorescence artefact?]	19
COc1cc(/C=N/NC(=O)/C(=C\c2ccc([N+](=O)[O-])cc2)NC(=O)c2ccccc2)cc(OC)c1O	3	10	7	-7	51	53*[fluorescence artefact?]
Cc1ccc(S(=O)(=O)NCCn2c(C)cc3ccccc32)cc1	11	-7	15	-9	376*	-14
Cc1cc(SCC(=O)Nc2ccccc2)nc(C)n1	-8	-2	2	5	112	72*[fluorescence artefact?]
CCN(CCNC(=O)C1CCN(Cc2nc(-c3cccc(Cl)c3)oc2C)CC1)c1ccccc1	-90	-3	-1	90*	128	-2
O=C(Nc1nc(-c2cccs2)cs1)c1cccc(S(=O)(=O)N2CCCCC2)c1	-4	-9	2	3	233*	-11
COc1ccc2cc(CN(CC3CCCO3)S(=O)(=O)c3ccccc3)c(=O)[nH]c2c1 (configuration not stated)	5	-1	6	-3	101	-3
Cn1c(=O)c2c(nc(SCC(=O)c3cccs3)n2Cc2ccc(F)cc2)n(C)c1=O	-6	35	9	5	+[fluorescence artefact?]	9
CCOC(=O)c1c(C#N)c(SCC(=O)Nc2ccc(OC)cc2)nc2c1CN(CC)CC2	2	-1	15	0	262*	-2
Cc1cc(=O)oc2cc(OCC(=O)OCC(=O)N3CCc4ccccc43)ccc12	6	10	-1	-7	177	15
SMILES	sEH act	ERb coact inh	Rev-RRE block	sEH inhibitor	ERa SRC1 pot	ERa coact inh
Clc1cccc(Cl)c1/C=N\Nc1nccs1	6	/	-3	-8	/	/
N#CC1(C#N)CC(C=O)=C(N)C1(C#N)CC(=O)c1ccc(F)cc1 (configuration not stated)	0	6	84*[fluorescence artefact?]	0	94	11
Cc1c(C2Nc3ccccc3NC3=C2C(=O)CC(C)(C)C3)cnn1C (configuration not stated)	-3	0	13	3	123	2
CCC1c2ccc(C)n2CCN1C(=O)Nc1ccccc1OC (configuration not stated)	-3	-12	12	3	129	-7
Cc1ccc(Cl)cc1N1CCN(C(=O)C2CCN(S(=O)(=O)c3cnc[nH]3)CC2)CC1	/	3	/	/	112	1
Cc1cc2ccccc2c(=O)[nH]1	/	0	/	/	101	10
CC1(C)CC(=O)C2=C(C1)NCN(Cc1ccccc1)C2	46*	-13	0	-43	105	-2
Cc1sc2nc3c4ccccc4c(NCc4ccco4)nn3c(=O)c2c1C	3	32	-3	-4	82	56*[fluorescence artefact?]
CC1CN(c2cc(=O)n(-c3ccccc3)c(=O)[nH]2)CC(C)O1 (configuration not stated)	/	-1	/	/	132	-4
O=C(Nc1nc(-c2ccccc2)cs1)c1ccc(Br)o1	/	/	8	/	/	/
O=C(CN1CCN(c2ccccc2)CC1)Nc1ccccc1C(F)(F)F	-7	7	1	5	84	-1
CCCCCC(=O)N1CC2(CC(c3cccc(NC(=O)c4ccccc4)c3)=NO2)C[C@@H]1C(N)=O (some centres not stated)	-11	/	0	12	/	/
CCN1C(=O)C(CC(=O)Nc2ccc(OC)cc2)N(Cc2cccs2)C1=S (configuration not stated)	16	/	16	-18	/	/
CCCCc1ccc(NC(=O)OC)cc1	/	19	/	/	531*[fluorescence artefact?]	-11
O=C(OC1CCN(c2ccc([N+](=O)[O-])cc2)CC1)c1ccccc1	-9	/	3	7	/	/
COc1ccc(NC(=O)CSc2nnc(-c3ccoc3C)n2CCc2ccccc2)cc1	-10	-6	12	11	113	-4
COc1ccc(CCNS(=O)(=O)c2ccc3c(c2)n(C)c(=O)c(=O)n3C)cc1OC	/	/	5	/	/	/
CCOC(=O)C1CCN(C(=O)Nc2ccc3c(c2)nc(C)n3C)CC1	3	-20	4	-1	109	-22
COC(=O)C1CSc2[nH]c(=O)sc2C1c1ccccc1 (configuration not stated)	-1	/	79*	4	/	/
Cn1c(SCC(=O)NCc2ccco2)nnc1-c1ccccc1	0	0	1	3	86	-15
CCOC(=O)N1CCN(c2ncnc3c2oc2nc(C(C)C)c4c(c23)CCC4)CC1	/	29	/	/	312*[fluorescence artefact?]	7
O=C(N/N=C/c1cccnc1)c1ccc([N+](=O)[O-])cc1	-2	/	3	-1	/	/
N#C[C@@H]1[C@@H]2C(=O)N(c3ccc4c(c3)OCCO4)C(=O)[C@@H]2C2c3ccccc3C=CN21 (some centres not stated)	25	25	42*	-28	103	9
COc1ccc(CCNC(=O)COc2ccc(-c3ccc(C)cc3)cc2)cc1OC	18	/	-5	-20	/	/
Cc1ccc(CN2CCSc3ccc(C(=O)N4CCN(c5ncccn5)CC4)cc32)cc1	/	30	/	/	378*[fluorescence artefact?]	25
Cc1nc(/C=[N+](\[O-])C(C)(C)/C=N/O)n(O)c1C	-6	56*[fluorescence artefact?]	5	5	114	-5
